Test results from paper PMC6430656 (Cell chemical biology, 2018).
Like-named read-outs stand apart in the source and are kept apart here.

Experiments:
HsTAK1 = settings: ref Totzke et al., 2017, cited from earlier work
HuH7 cells = test: HuH7 hepatoma cell viability; assay type: cell-based
PfCDPK1 = PfCDPK1 (Plasmodium falciparum, UniProt P62344); test: KINOMEScan affinity for PfCDPK1; assay type: binding
PfPK9 = PfPK9 (Plasmodium falciparum, UniProt Q8IEG4); test: ATP-competitive binding assay, GFP-PfPK9 on ATP-sepharose resin; settings: for relative PfPK9 binding compared to negative DMSO control: takinib analog screen at 250 and 500 μM
[1] = test system: P. berghei parasite load in HuH7 cells; test: P. berghei liver stage parasite load in HuH7 cells; assay type: cell-based, Plasmodium berghei
In short: (§1)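 Hepatoma cells were seeded with test compound (0–100 μM) before infection with 3,000 P. berghei ANKA sporozoites: 15,000 cells/well for HepG2 and 8,000 for HuH7. For HepG2, compound was also added at 0 or 4 hpi. Parasite load was read by luciferase luminescence at 45 h and normalised to 1% DMSO. EC50 came from a variable-slope four-parameter fit, mean ± SEM of n ≥4.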

[2] = test system: K63-linked ubiquitin in P. falciparum; assay type: cell-based, Plasmodium falciparum; settings: for K63-linked protein ubiquitination (band intensities relative to DMSO): 30 μM, 24 hrs, ring stage P. falciparum 3D7
In short: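 P. falciparum 3D7 was cultured in RPMI/AlbuMAX II at pH 7.2, 37 °C, under 3% O2, and sorbitol-synchronised. Ring stages (10 h post-reinvasion; 10% parasitemia, 1% haematocrit) were treated 24 h with test compound (30 μM, or 0.001–100 μM) or ≤0.1% DMSO. Cells were saponin-lysed and sonicated, then blotted with anti-K63-linkage ubiquitin, with anti-K48 ubiquitin as control and actin as loading control. Total band intensity was quantified across 2–3 independent experiments.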

PfPK5 = PfPK5 (Plasmodium falciparum, UniProt P61075); test: KINOMEScan affinity for PfPK5; assay type: binding
PfPK5, sequence (P61075 whole entry): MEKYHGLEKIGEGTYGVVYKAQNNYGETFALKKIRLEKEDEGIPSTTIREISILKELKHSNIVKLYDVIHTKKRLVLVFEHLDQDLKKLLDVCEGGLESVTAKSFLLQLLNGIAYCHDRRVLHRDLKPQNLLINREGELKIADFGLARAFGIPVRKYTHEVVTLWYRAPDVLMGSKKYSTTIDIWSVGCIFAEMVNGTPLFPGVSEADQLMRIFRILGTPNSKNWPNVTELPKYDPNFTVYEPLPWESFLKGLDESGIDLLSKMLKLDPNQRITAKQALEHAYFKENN

[3] = test system: P. berghei EEFs in HuH7 cells; test: Immunofluorescence analysis of P. berghei EEFs in HuH7 cells; assay type: cell-based, Plasmodium berghei
Solubility = assay type: physicochemical
[4] = test system: P. berghei parasite load in HepG2 cells; test: P. berghei liver stage parasite load in HepG2 cells; assay type: cell-based; settings: Plasmodium berghei, HepG2, read-out: EC50 P. berghei parasite load, HepG2 cells
In short: as §1

HepG2 cells = test: HepG2 hepatoma cell viability; assay type: cell-based
In short: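 HepG2 cells (15,000/well) were seeded with test compound, then infected with 3,000 P. berghei ANKA sporozoites. Viability was measured after 45 h in the same wells as the parasite-load read-out, using a fluorescence protease-activity assay (an ATP luminescence assay is also described). Signal was normalised to 1% DMSO, and ≥50% loss of viability was the exclusion threshold.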

[5] = test system: blood stage P. falciparum parasites; test: Inhibition of blood stage P. falciparum parasites; assay type: cell-based, Plasmodium falciparum; settings: 100 μM
HsIRAK4 = settings: read-out: IC50 HsIRAK4; ref Totzke et al., 2017; cited from earlier work
HsIRAK1 = settings: read-out: IC50 HsIRAK1; ref Totzke et al., 2017; cited from earlier work

PfCDPK1, sequence (P62344 whole entry): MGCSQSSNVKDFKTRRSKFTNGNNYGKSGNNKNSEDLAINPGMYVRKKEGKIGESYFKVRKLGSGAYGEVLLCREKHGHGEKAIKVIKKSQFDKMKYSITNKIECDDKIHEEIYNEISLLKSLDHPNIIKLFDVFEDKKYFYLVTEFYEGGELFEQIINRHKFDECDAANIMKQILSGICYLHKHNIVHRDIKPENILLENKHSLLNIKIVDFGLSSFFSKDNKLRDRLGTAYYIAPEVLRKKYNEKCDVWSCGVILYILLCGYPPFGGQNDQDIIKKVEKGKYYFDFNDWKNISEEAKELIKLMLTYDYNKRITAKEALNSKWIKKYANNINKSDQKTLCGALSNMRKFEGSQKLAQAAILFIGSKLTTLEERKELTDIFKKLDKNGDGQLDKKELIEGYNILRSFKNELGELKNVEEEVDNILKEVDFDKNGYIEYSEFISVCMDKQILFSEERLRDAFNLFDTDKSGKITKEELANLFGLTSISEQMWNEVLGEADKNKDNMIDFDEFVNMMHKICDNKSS

CCCn1c(NC(=O)c2cccc(C(=O)O)c2)nc2ccccc21 [HS220]
HsTAK1 inhibition, fold less potent than takinib (HsTAK1; HS220 vs takinib): 160,000 fold
effect on HsTAK1 activity (HsTAK1): little or no effect
change in HuH7 viability upon treatment (HuH7 cells): no significant change
decrease of cell viability (HuH7 cells; HuH7, any concentration tested): ≤ 30%
Kd (PfCDPK1; read-out: Kd PfCDPK1, tested up to 30 μM, KINOMEScan): > 30 µM
PfPK9 binding affinity, fold less potent than takinib (PfPK9; HS220 vs takinib): 8.9 fold
Kd (PfPK9; read-out: Kd(app) PfPK9 binding, converted from EC50, dose-response 0–500 μM): 4.1 ± 0.8 µM
relative PfPK9 binding compared to negative DMSO control (PfPK9): > 3 fold
EC50 ([1]; read-out: EC50 P. berghei parasite load, HuH7 cells): 43 ± 3.8 µM
K63-linked protein ubiquitination (band intensities relative to DMSO) [2]: decrease
Kd (PfPK5; read-out: Kd PfPK5, tested up to 30 μM, KINOMEScan): > 30 µM
number of EEFs ([3]; 30 μM, 0–48 hpi): did not change
EEF size ([3]; 30 μM, 0–48 hpi, vs DMSO): significantly increased
EEF size ([3]; 100 μM, 0–48 hpi): not affected
number of EEFs ([3]; 100 μM, 0–48 hpi): decreased

NC(=O)c1cccc(C(=O)Nc2nc3ccccc3s2)c1 [HS230]
effect on HsTAK1 activity (HsTAK1): little or no effect
relative PfPK9 binding compared to negative DMSO control (PfPK9): > 3 fold
solubility (Solubility): poor

CCCn1/c(=N/C(=O)c2cccc(C(N)=O)c2)[nH]c2ccccc21 [takinib]
EC50 [4]: 6.7 ± 1.3 µM
IC50 (HsTAK1; read-out: IC50 HsTAK1): 0.0095 µM
decrease of cell viability (HuH7 cells; HuH7, tested up to 200 μM): ≤ 40%
Kd (PfCDPK1): > 30 µM
decrease of HepG2 viability (HepG2 cells; 30 μM, relative to DMSO): ≤ 50%
decrease of cell viability (HepG2 cells; HepG2, tested up to 200 μM): ≤ 40%
inhibition of blood stage P. falciparum parasites [5]: inhibits
Kd (PfPK9): 0.46 ± 0.1 µM
EC50 ([1]; Plasmodium berghei, Huh-7, read-out: EC50 P. berghei parasite load): 7.3 ± 0.99 µM
IC50 (HsIRAK4): 0.12 µM
K63-linked protein ubiquitination (band intensities relative to DMSO) [2]: decreased
K63-linked ubiquitin signal (total intensity of all bands) ([2]; 30 and 100 μM): significantly decreased
K48-linked ubiquitin signal (control) ([2]; dose-response 0.001–100 μM): no change
IC50 (HsIRAK1): 0.39 µM
Kd (PfPK5): > 30 µM
EEF size ([3]; 10 μM, 0–24, 24–48 and 0–48 hpi, vs DMSO): significantly increased
number of EEFs (infected cells) ([3]; 10 μM, all time periods): not affected
number of EEFs ([3]; 30 μM, 0–24 hpi or 0–48 hpi): decreased
EEF size ([3]; 30 μM, 0–24 hpi or 24–48 hpi): increased
